Activity calls are given as the source filed them.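 Rule for the calls, unless noted: active = viability at or under a set limit in both replicates, limit being median viability minus 3 SD (cut at about 48% in these data, passing the limit was not always enough); inconclusive = at or under the limit in just one replicate; inactive = at or above the limit in both replicates.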
Legend:
[1] = reduced viability of SK-BR-3 breast cancer cells – cell-based, 24 h, human, pilot screen (AID 572;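 active = viability at or below 10% of carrier control in both of two separate runs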;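 note: compound exposure lasted between 18 and 24 h rather than exactly 24 h; 100% = carrier-treated control wells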); conditions: SK-BR-3 viability, CellTiter-Glo luminescence, at 10 µM, stronger effect = lower value
[2] = HUVEC growth inhibition – cell-based, human, primary screen (AID 575;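 active = viability at or below 30% in both replicate assays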;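 note: 100% = median of untreated cell wells with 0.1% DMSO on each plate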); conditions: HUVEC proliferation, CellTiter-Glo luminescence, 72 h; at 10 µM; stronger effect = lower value
Outline: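 Assay system: Primary human umbilical vein endothelial cells | Quantity: 1250 cells per well | Medium: Supplemented EBM, 2% fetal bovine serum | Detection: CellTiter-Glo luminescence measuring cellular ATP | Read-out: % viability vs DMSO wells | Plate: Collagen-coated 384-well format | Times: 72 h exposure, 37 °C, 5% CO2, 30 min RT equilibration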

[3] = H69AR cell proliferation blockers – human, duplicate replicates, primary screen (AID 580); conditions: H69AR lung tumor cells viability, ATP luminescence, 72 h; at 10 µM; stronger effect = lower value;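 note: 100% = mean luminescence of untreated wells and 0% = no signal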
[4] = MRP1 drug-resistance reversers in H69AR cells – cell-based, doxorubicin co-treatment, pilot screen (AID 601;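 active = viability loss from added drug above about 55%, and viability with drug at most 40%, in both replicates, limit read from the data, passing the limit was not always enough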); conditions: CellTiter-Glo, 72 h, at 10 µM; for differential viability (reversal): stronger effect = higher value
[5] = yeast transport mutant growth inhibition pilot in 384-well plates, post-Golgi transport modulator project (AID 636; in the data active = inhibition above about 31%); conditions: absorbance 615 nm, about 18 h, stronger effect = higher value
[6] = growth suppression of yeast trafficking mutant, preliminary HTS, modulators of trafficking downstream of Golgi apparatus project, 1536-format plate, OD 615 nm (AID 637; in the data active = inhibition above about 30%); conditions: yeast transport mutant growth, absorbance 615 nm, 18 h; stronger effect = higher value
[7] = H69AR cells + 2 uM doxorubicin, measured here: viability with 2 uM doxorubicin, stronger effect = lower value
[8] = H69AR cells, compound alone cytotoxicity

NS(=O)(=O)c1cc2c(cc1Cl)NC=NS2(=O)=O
viability [1]: 104% (inactive) | viability [2]: 93.9% (inactive) | viability [3]: 100% (inactive) | differential viability (reversal) ([4]; H69AR cells + 2 uM doxorubicin): 4.17% (inactive) | viability [4, 7]: 95.9% | viability [4, 8]: 100% | inhibition [5]: 0.13% (inactive) | inhibition [6]: 1% (inactive)

Nc1cc(=O)[nH]c(SCC(=O)Nc2ccc(Br)cc2)n1
viability [1]: 96% (inactive) | viability [2]: 101% (inactive) | viability [3]: 90.5% (inactive) | differential viability (reversal) ([4]; H69AR cells + 2 uM doxorubicin): 4.49% (inactive) | viability [4, 7]: 86% | viability [4, 8]: 90.5% | inhibition [5]: -0.52% (inactive) | inhibition [6]: -4.1% (inactive)

Cc1ccc2c(c1)C(O)(CC(=O)c1ccc3c(c1)OCO3)C(=O)N2 (centres undefined)
viability [1]: 78% (inactive) | viability [2]: 92.3% (inactive) | viability [3]: 94.3% (inactive) | differential viability (reversal) ([4]; H69AR cells + 2 uM doxorubicin): 8.13% (inactive) | viability [4, 7]: 86.2% | viability [4, 8]: 94.3% | inhibition [5]: -4.11% (inactive) | inhibition [6]: -7.58% (inactive)

COc1ccc(OC)c(NC(=O)C23CCC(C)(C(=O)C2)C3(C)C)c1 (centres undefined)
viability [1]: 72% (inactive) | viability [2]: 101% (inactive) | viability [3]: 102% (inactive) | differential viability (reversal) ([4]; H69AR cells + 2 uM doxorubicin): -0.69% (inactive) | viability [4, 7]: 103% | viability [4, 8]: 102% | inhibition [5]: -6.3% (inactive) | inhibition [6]: -2.73% (inactive)

CC(C)NC(=O)Nc1cccs1
viability [1]: 115% (inactive) | viability [2]: 99.5% (inactive) | viability [3]: 92.1% (inactive) | differential viability (reversal) ([4]; H69AR cells + 2 uM doxorubicin): -3.51% (inactive) | viability [4, 7]: 95.6% | viability [4, 8]: 92.1% | inhibition [5]: 2.47% (inactive) | inhibition [6]: -0.82% (inactive)

Cc1cc(=O)oc2ccc(OCC(=O)N(Cc3ccc(F)cc3)Cc3ccco3)cc12
viability [1]: 91% (inactive) | viability [2]: 50.9% (inactive) | viability [3]: 72% (inactive) | differential viability (reversal) ([4]; H69AR cells + 2 uM doxorubicin): 11.6% (inactive) | viability [4, 7]: 60.5% | viability [4, 8]: 72% | inhibition [5]: -2.47% (inactive) | inhibition [6]: -9.35% (inactive)

CCCCn1cnc2c1c(=O)n(C)c(=O)n2C
viability [1]: 77% (inactive) | viability [2]: 100% (inactive) | viability [3]: 100% (inactive) | differential viability (reversal) ([4]; H69AR cells + 2 uM doxorubicin): 11.1% (inactive) | viability [4, 7]: 89% | viability [4, 8]: 100% | inhibition [5]: 3.24% (inactive) | inhibition [6]: 0.18% (inactive)

C=COCCNC(=O)Nc1ccc(Cl)c(Cl)c1
viability [1]: 91% (inactive) | viability [2]: 101% (inactive) | viability [3]: 91.1% (inactive) | differential viability (reversal) ([4]; H69AR cells + 2 uM doxorubicin): -3.01% (inactive) | viability [4, 7]: 94.1% | viability [4, 8]: 91.1% | inhibition [5]: 2.16% (inactive) | inhibition [6]: -1.09% (inactive)

CCOC(=O)c1ccc(NC(=O)CCc2nc(-c3ccc(C)cc3)no2)cc1
viability [1]: 85% (inactive) | viability [2]: 38% (inactive) | viability [3]: 94.3% (inactive) | differential viability (reversal) ([4]; H69AR cells + 2 uM doxorubicin): 5.47% (inactive) | viability [4, 7]: 88.8% | viability [4, 8]: 94.3% | inhibition [5]: -3.29% (inactive) | inhibition [6]: 3.93% (inactive)

Cc1cc(S(=O)(=O)N(Cc2ccccc2)Cc2ccc(N(C)C)cc2)ccc1-n1cnnn1
viability [1]: 81% (inactive) | viability [2]: 84.3% (inactive) | viability [3]: 84% (inactive) | differential viability (reversal) ([4]; H69AR cells + 2 uM doxorubicin): -3.54% (inactive) | viability [4, 7]: 87.6% | viability [4, 8]: 84% | inhibition [5]: -8.24% (inactive) | inhibition [6]: -2.36% (inactive)

N#CC1=C(N)N(c2ccc(Oc3ccccc3)cc2)C(=O)C1
viability [1]: 130% (inactive) | viability [2]: 106% (inactive) | viability [3]: 90.2% (inactive) | differential viability (reversal) ([4]; H69AR cells + 2 uM doxorubicin): 8.2% (inactive) | viability [4, 7]: 82% | viability [4, 8]: 90.2% | inhibition [5]: -5.62% (inactive) | inhibition [6]: 0.48% (inactive)

C=CCN1C(=O)CS/C1=N/c1nccs1
viability [1]: 65% (inactive) | viability [2]: 96.5% (inactive) | viability [3]: 98.4% (inactive) | differential viability (reversal) ([4]; H69AR cells + 2 uM doxorubicin): 1.4% (inactive) | viability [4, 7]: 97% | viability [4, 8]: 98.4% | inhibition [5]: -8.9% (inactive) | inhibition [6]: -1.13% (inactive)

CCOC(=O)CSc1nnc2n1C(C)(C)Cc1ccccc1-2
viability [1]: 110% (inactive) | viability [2]: 111% (inactive) | viability [3]: 101% (inactive) | differential viability (reversal) ([4]; H69AR cells + 2 uM doxorubicin): -5.61% (inactive) | viability [4, 7]: 106% | viability [4, 8]: 101% | inhibition [5]: 4.32% (inactive) | inhibition [6]: -0.91% (inactive)
